Calls of active or inactive are those of the source. The rule behind the calls is not given here.
Legend:
[1] = biological target: Amyloid-beta precursor protein (Homo sapiens) (UniProt P05067); assay: Inhibition of self-induced aggregation of amyloid beta (1 to 42) (unknown origin) expressed in Escherichia coli BL21(DE3) at 10 uM incubated for 60 mins by fluorescence based analysis
[2] = biological target: 5-hydroxytryptamine receptor 6 (Homo sapiens, UniProt P50406); assay: Displacement of [3H]LSD from human 5HT6 receptor expressed in CHO-K1 membrane incubated for 60 mins by solid scintillation counting analysis; format: cell membranes
Sequence of 5-hydroxytryptamine receptor 6 (P50406 whole entry): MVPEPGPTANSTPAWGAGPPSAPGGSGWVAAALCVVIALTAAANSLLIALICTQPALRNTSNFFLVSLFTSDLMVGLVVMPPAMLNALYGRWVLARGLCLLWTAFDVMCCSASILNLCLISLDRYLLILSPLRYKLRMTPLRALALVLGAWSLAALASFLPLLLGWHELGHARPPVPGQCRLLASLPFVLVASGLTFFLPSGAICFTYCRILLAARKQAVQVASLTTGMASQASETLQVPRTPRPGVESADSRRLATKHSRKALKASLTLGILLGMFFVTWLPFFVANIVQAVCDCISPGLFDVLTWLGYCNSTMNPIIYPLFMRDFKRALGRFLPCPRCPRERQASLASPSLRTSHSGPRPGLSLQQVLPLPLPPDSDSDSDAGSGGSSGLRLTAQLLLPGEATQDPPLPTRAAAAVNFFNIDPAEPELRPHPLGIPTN

[3] = biological target: Cholinesterase (Equus caballus, UniProt P81908); assay: Inhibition of equine serum BuChE using BTC as substrate preincubated with enzyme for 5 mins followed by substrate addition for 5 mins by Ellman's method; format: cell-free
Sequence of Cholinesterase (Equus caballus, UniProt P81908) (P81908 whole entry): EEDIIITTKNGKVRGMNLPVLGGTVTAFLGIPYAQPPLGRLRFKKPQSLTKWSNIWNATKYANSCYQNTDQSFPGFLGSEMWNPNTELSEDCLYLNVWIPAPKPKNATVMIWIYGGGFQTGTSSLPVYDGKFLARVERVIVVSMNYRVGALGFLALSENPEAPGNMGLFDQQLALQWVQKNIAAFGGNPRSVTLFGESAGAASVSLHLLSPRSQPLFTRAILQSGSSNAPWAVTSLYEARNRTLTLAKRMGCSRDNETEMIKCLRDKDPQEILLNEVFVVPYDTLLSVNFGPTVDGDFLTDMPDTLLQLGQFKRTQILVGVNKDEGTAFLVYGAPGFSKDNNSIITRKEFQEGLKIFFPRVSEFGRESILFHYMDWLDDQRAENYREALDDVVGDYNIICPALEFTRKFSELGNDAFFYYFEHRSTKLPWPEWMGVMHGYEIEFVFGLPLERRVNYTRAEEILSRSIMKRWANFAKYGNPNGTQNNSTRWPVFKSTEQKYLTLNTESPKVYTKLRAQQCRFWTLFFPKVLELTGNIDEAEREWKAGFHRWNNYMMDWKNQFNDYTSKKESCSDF

[4] = biological target: T1, Cholinesterase (Homo sapiens, UniProt P06276); assay: Inhibition of BuChE in human plasma using BTC as substrate preincubated with enzyme for 5 mins followed by substrate addition for 5 mins by Ellman's method; format: cell-free
T1 sequence (P06276 whole entry): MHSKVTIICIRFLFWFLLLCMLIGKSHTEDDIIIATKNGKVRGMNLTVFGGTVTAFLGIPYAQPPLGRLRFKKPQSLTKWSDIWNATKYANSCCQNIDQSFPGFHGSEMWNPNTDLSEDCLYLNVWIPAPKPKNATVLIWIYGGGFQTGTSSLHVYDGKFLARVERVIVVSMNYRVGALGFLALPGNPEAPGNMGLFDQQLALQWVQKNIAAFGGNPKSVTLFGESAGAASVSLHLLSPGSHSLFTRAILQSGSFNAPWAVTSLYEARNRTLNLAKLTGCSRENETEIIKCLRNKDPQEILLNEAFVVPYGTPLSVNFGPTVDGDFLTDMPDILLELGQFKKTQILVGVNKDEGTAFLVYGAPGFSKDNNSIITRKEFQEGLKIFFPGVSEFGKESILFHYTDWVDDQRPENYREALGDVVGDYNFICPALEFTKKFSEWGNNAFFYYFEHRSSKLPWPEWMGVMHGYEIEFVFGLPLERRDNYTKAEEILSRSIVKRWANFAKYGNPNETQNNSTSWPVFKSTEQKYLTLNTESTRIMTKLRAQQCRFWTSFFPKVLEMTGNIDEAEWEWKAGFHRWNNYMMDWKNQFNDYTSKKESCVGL
Summary of the method: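 Human plasma BuChE at 0.384 U/mL final, with DTNB in 0.1 M phosphate pH 8.0. […] BTC solution (0.00375 M) added; A412 after 5 min. Run in triplicate; IC50 from nonlinear regression of residual activity versus concentration.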

[5] = biological target: Amyloid-beta precursor protein (Homo sapiens) (UniProt P05067); assay: Inhibition of amyloid beta (1 to 42) (unknown origin) self aggregation at 10 uM incubated for 24 to 48 hrs by Thioflavin-T based fluorometric assay; conditions: time lower […], time upper 48.0 hrs
[6] = biological target: T1, Cholinesterase; assay: Inhibition of BuChE in human plasma using BTC as substrate at 10 uM preincubated with enzyme for 5 mins followed by substrate addition for 5 mins by Ellman's method relative to control; format: cell-free; conditions: time 10.0 min
Summary of the method: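 Human plasma BuChE at 0.384 U/mL final, with DTNB in 0.1 M phosphate buffer pH 8.0. Compound at 10 µM screened, preincubated 5 min at 36 °C.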

[7] = biological target: Cholinesterase (Equus caballus) (UniProt P81908); assay: Reversible inhibition of equine serum BuChE using BTC as substrate at 10XIC50 preincubated with 100-fold diluted enzyme for 120 mins followed by substrate addition and measured after 5 mins by 100-fold dilution assay; format: cell-free; conditions: time 125.0 min
Sequence of Cholinesterase (Equus caballus) (P81908 whole entry): as the sequence (P81908 whole entry) above
Summary of the method: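 Equine BuChE preincubated with inhibitor at 100-fold the final enzyme concentration for 30, 60 or 120 min at 25 °C. Then diluted 100-fold into 0.1 M phosphate pH 8 with DTNB. BTC (0.00375 M) added; A412 read after 5 min. Activity recovery compared with enzyme/vehicle blanks; two independent experiments, each in quadruplicate.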

[8] = Metabolic stability in mouse liver microsomes assessed as parent compound remaining at 50 microM preincubated for 5 mins followed by incubation with NADPH regenerating system for 120 mins by UPLC-MS analysis; format: ADME, Microsome; conditions: time 125 min, read-out: Stability
Summary of the method: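 Mouse liver microsomes 1 mg/mL in 0.1 M Tris-HCl pH 7.4 with 50 μM compound, preincubated 5 min at 37 °C, then started with NADPH regeneration system; stopped after 120 min at 37 °C with cold methanol, centrifuged, supernatant analysed by UPLC-MS for remaining parent and metabolites. Verapamil served as reference.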

[9] = Cytotoxicity against human HepG2 cells assessed as non-toxic concentration incubated for 72 hrs by MTS assay; format: cell-based; conditions: read-out: MNCC
Summary of the method: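 HepG2 cells grown in MEM with 2 mM glutamine, 1% NEAA, 10% FBS at 37 °C, 5% CO2. Compounds tested in quadruplicate at 0.1, 1, 10 and 100 μM for 72 h; viability read by MTS (CellTiter 96 AQueous) assay. Doxorubicin 1 μM and CCCP 10 μM served as positive controls.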

[10] = Initial plasma concentration in CD-1 mouse at 3 mg/kg, iv by LC-ESI-MS/MS analysis; format: ADME, organism-based
Summary of the method: (§1)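 Adult male CD-1 mice (20–25 g), dosed in saline i.v. 3 mg/kg or intragastrically 30 mg/kg; 6 animals per time point. Under i.p. ketamine/xylazine anaesthesia, blood collected after decapitation into heparinized tubes, plasma separated; brain homogenized in pH 7.4 phosphate buffer (1:2.5). Acetonitrile precipitation with internal standard, LC/ESI-MS/MS on C18 with formic acid eluents; non-compartmental parameters.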

[11] = Cmax in CD-1 mouse plasma at 30 mg/kg, po measured for 480 mins by LC-ESI-MS/MS analysis; format: ADME, organism-based; set-up: route oral, dose 30 mg/kg, time 480 min; summary of the method: as §1
[12] = Initial drug concentration in CD-1 mouse brain at 3 mg/kg, iv by LC-ESI-MS/MS analysis; format: ADME, organism-based; summary of the method: as §1
[13] = Cmax in CD-1 mouse brain at 30 mg/kg, po measured for 480 mins by LC-ESI-MS/MS analysis; format: ADME, organism-based; set-up: route oral, dose 30 mg/kg, time 480 min; summary of the method: as §1
[14] = Tmax in CD-1 mouse plasma at 30 mg/kg, po measured for 480 mins by LC-ESI-MS/MS analysis; format: ADME, organism-based; summary of the method: as §1
[15] = AUC (0 to t) in CD-1 mouse plasma at 3 mg/kg, iv measured for 480 mins by LC-ESI-MS/MS analysis; format: ADME, organism-based; set-up: dose 3 mg/kg, time 480 min; summary of the method: as §1
[16] = AUC (0 to t) in CD-1 mouse plasma at 30 mg/kg, po measured for 480 mins by LC-ESI-MS/MS analysis; format: ADME, organism-based; set-up: time 480 min, dose 30 mg/kg; summary of the method: as §1
[17] = AUC (0 to t) in CD-1 mouse brain at 3 mg/kg, iv measured for 480 mins by LC-ESI-MS/MS analysis; format: ADME, organism-based; conditions: in vivo, 8 h; summary of the method: as §1
[18] = AUC (0 to t) in CD-1 mouse brain at 30 mg/kg, po measured for 480 mins by LC-ESI-MS/MS analysis; format: ADME, organism-based; conditions: in vivo, 8 h; summary of the method: as §1
[19] = MRT in CD-1 mouse plasma at 3 mg/kg, iv measured for 480 mins by LC-ESI-MS/MS analysis; format: ADME, organism-based; conditions: in vivo, 8 h; summary of the method: as §1
[20] = MRT in CD-1 mouse plasma at 30 mg/kg, po measured for 480 mins by LC-ESI-MS/MS analysis; format: ADME, organism-based; summary of the method: as §1
[21] = MRT in CD-1 mouse brain at 3 mg/kg, iv measured for 480 mins by LC-ESI-MS/MS analysis; format: ADME, organism-based; summary of the method: as §1
[22] = MRT in CD-1 mouse brain at 30 mg/kg, po measured for 480 mins by LC-ESI-MS/MS analysis; format: ADME, organism-based; summary of the method: as §1
[23] = Oral bioavailability in CD-1 mouse at 30 mg/kg measured for 480 mins by LC-ESI-MS/MS analysis; format: ADME, organism-based; conditions: in vivo; summary of the method: as §1
[24] = Apparent oral volume of distribution at steady state in CD-1 mouse at 30 mg/kg measured for 480 mins by LC-ESI-MS/MS analysis; format: ADME, organism-based; conditions: in vivo; summary of the method: as §1
[25] = Apparent oral clearance in CD-1 mouse at 30 mg/kg measured for 480 mins by LC-ESI-MS/MS analysis; format: ADME, organism-based; conditions: in vivo; summary of the method: as §1
[26] = Half life in CD-1 mouse plasma at 3 mg/kg, iv measured for 480 mins by LC-ESI-MS/MS analysis; format: ADME, organism-based; summary of the method: as §1
[27] = Half life in CD-1 mouse plasma at 30 mg/kg, po measured for 480 mins by LC-ESI-MS/MS analysis; format: ADME, organism-based; summary of the method: as §1
[28] = Half life in CD-1 mouse brain at 3 mg/kg, iv measured for 480 mins by LC-ESI-MS/MS analysis; format: ADME, organism-based; summary of the method: as §1
[29] = Half life in CD-1 mouse brain at 30 mg/kg, po measured for 480 mins by LC-ESI-MS/MS analysis; format: ADME, organism-based; summary of the method: as §1
[30] = Tmax in CD-1 mouse brain at 30 mg/kg, po measured for 480 mins by LC-ESI-MS/MS analysis; format: ADME, organism-based; summary of the method: as §1
[31] = Ratio of drug level in brain to plasma in CD-1 mouse at 3 mg/kg, iv by LC-ESI-MS/MS analysis; format: ADME, organism-based; conditions: read-out: BPR; summary of the method: as §1
[32] = Ratio of drug level in brain to plasma in CD-1 mouse at 30 mg/kg, po by LC-ESI-MS/MS analysis; format: ADME, organism-based; conditions: read-out: BPR; summary of the method: as §1

Sequence of Amyloid-beta precursor protein (Homo sapiens) (P05067 whole entry): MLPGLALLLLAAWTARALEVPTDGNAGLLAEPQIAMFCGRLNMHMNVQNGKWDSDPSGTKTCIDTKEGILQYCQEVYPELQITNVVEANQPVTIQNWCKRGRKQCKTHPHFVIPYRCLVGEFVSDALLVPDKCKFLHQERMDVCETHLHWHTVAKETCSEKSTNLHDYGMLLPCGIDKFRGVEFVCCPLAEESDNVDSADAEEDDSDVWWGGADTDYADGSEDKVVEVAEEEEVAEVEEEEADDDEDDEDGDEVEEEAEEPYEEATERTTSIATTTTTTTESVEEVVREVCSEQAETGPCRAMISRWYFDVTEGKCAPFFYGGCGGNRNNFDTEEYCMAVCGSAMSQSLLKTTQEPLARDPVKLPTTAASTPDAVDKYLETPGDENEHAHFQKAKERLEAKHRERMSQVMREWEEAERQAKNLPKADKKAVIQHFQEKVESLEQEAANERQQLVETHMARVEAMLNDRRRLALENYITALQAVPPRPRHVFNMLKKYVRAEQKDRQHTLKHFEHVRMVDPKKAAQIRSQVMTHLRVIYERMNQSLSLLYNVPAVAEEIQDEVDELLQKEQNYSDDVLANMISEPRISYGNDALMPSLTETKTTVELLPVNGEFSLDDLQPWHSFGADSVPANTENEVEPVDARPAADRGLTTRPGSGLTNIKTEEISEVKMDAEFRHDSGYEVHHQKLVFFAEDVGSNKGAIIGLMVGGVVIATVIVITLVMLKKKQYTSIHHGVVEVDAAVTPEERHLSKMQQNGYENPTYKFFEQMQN

## O=S(=O)(c1ccccc1)n1ccc2c(N3CCN(CCCCCCNc4c5c(nc6ccccc46)CCCC5)CC3)cccc21
[1]
  inhibition: 30%

## CC(C)(C)OC(=O)N1CCCC(CNCCOc2cccc3c2CCN3Cc2ccccc2)C1 (stereo not given)
[2]
  Ki: 1080 nM
[3]
  IC50: 25.7 nM
[4]
  IC50: 175 nM
[5]
  inhibition: 79.7%
[6]
  inhibition: > 50%
[7]
  inhibition: Active

## CC(C)(C)OC(=O)N1CCCC(CNCCOc2cccc3c2ccn3Cc2ccccc2)C1 (stereo not given)
[2]
  Ki: 369 nM
[3]
  IC50: 11 nM
[4]
  IC50: 115 nM
[5]
  inhibition: 79.4%
[6]
  inhibition: > 50%
[7]
  inhibition: Active

## O=S(=O)(c1ccccc1)n1ccc2c(OCCNCC3CCCCC3)cccc21
[3]
  IC50: 89.9 nM
[4]
  IC50: 551 nM
[8]
  remaining at 2 h, 50 µM: 59%
[9]
  MNTC at 72 h: ≤ 1000 nM
[10]
  C0: 176 ng/mL
[11]
  Cmax: 532 ng/mL
[12]
  C0: 404 ng/mL
[13]
  Cmax: 2800 ng/mL
[14]
  Tmax: 1 h
[15]
  AUC(0-t) at 8 h: 627 ng·h/mL
[16]
  AUC(0-t) at 8 h: 1800 ng·h/mL
[17]
  AUCt: 125194 ng·min/g
[18]
  AUCt: 734469 ng·min/g
[19]
  MRT: 3.18 h
[20]
  MRT: 3.24 h
[21]
  MRT: 2.83 h
[22]
  MRT: 3.24 h
[23]
  bioavailability: 28.7%
[24]
  Vd/F: 81.4 L/kg
[25]
  CL/F: 189 mL/min/kg
[26]
  half-life: 5.53 h
[27]
  half-life: 4.97 h
[28]
  half-life: 2.97 h
[29]
  half-life: 3 h
[30]
  Tmax: 1 h
[31]
  Kp: 3.33
[32]
  Kp: 6.79

— ChEMBL document CHEMBL4828761, “Development and crystallography-aided SAR studies of multifunctional BuChE inhibitors and 5-HT6R antagonists with β-amyloid anti-aggregation properties” (Eur J Med Chem, 2021)
